From ChEMBL document CHEMBL2074042, “beta-lactam antibiotics as substrates for OCTN2, an organic cation/carnitine transporter” (J Biol Chem, 2000)

Legend:
Assay type in all cases: functional, cell-based
[1] = molecular target: T1, Solute carrier family 15 member 1 (Homo sapiens) (UniProt P46059); assay: TP_TRANSPORTER: inhibition of Gly-Sar uptake (Gly-Sar: 50 uM, Cefluprenam: 2500uM) in PEPT1-expressing HeLa cells
T1 sequence (whole entry): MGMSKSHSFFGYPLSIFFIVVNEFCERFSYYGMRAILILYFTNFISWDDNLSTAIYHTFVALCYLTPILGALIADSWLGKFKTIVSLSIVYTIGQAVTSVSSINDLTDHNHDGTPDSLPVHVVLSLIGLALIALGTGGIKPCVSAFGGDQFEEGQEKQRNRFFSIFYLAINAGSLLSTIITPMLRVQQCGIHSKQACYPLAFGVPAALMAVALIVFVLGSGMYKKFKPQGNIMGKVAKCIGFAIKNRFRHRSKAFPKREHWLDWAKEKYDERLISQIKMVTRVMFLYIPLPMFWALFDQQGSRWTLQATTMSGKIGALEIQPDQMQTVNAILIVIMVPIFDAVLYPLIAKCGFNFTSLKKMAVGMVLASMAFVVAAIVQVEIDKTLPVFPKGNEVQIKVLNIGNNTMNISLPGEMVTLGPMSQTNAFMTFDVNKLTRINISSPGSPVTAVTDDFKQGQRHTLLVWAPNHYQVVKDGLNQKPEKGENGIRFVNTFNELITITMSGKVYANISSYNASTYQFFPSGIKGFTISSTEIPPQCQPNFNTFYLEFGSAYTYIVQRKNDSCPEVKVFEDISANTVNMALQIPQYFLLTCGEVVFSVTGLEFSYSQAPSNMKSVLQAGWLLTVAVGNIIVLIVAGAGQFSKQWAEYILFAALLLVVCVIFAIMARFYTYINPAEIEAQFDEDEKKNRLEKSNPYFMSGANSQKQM
In short: (§1)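 HeLa cells expressing human PEPT1 cDNA. [14C]glycylsarcosine (50 μM) uptake for 5 min in Mes/Tris buffer, pH 6.0, giving an H+ gradient, with test compound at 2.5 mM. Vector-transfected uptake subtracted. Percent of control, n=3, mean ± S.E.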

[2] = molecular target: T2, Solute carrier family 15 member 2 (Rattus norvegicus) (UniProt Q63424); assay: TP_TRANSPORTER: inhibition of Gly-Sar uptake (Gly-Sar: 25 uM, Cefluprenam: 2500uM) in PEPT2-expressing HeLa cells
T2 sequence (whole entry): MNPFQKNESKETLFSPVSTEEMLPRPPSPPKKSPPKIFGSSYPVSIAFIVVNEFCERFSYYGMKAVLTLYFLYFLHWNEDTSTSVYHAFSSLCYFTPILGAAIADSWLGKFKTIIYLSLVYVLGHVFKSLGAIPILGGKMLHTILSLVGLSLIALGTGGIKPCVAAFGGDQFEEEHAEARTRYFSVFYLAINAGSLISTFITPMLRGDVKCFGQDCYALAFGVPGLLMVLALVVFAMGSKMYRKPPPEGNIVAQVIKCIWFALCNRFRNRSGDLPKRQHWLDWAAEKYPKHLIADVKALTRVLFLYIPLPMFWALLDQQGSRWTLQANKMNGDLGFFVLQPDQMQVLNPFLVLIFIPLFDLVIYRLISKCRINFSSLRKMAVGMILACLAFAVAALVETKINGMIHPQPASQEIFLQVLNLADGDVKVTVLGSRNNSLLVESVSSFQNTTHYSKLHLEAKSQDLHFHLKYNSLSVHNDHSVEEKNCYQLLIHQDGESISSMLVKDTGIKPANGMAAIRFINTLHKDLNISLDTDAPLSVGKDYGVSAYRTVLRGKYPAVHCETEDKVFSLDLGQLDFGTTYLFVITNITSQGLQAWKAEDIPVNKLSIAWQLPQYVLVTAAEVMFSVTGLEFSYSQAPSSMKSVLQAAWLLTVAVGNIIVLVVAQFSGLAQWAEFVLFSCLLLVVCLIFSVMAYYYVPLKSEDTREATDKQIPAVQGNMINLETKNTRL
In short: (§2)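 HeLa cells expressing rat PEPT2 cDNA. [14C]glycylsarcosine (25 μM) uptake for 5 min under an inward H+ gradient in Mes/Tris buffer, pH 6.0, with test compound at 2.5 mM. Vector-cell uptake subtracted. Results as percent of control, three independent measurements, mean ± S.E.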

[3] = molecular target: T3, OCTN2 (organic cation/carnitine transporter 2) (Rattus norvegicus, UniProt O70594); assay: (§3) TP_TRANSPORTER: inhibition of Carnitine uptake (Carnitine: 0.02 uM, Cefluprenam: 2500 uM) in OCTN2-expressing HeLa cells; design: scale not given: the % may be the effect or the level left; settings: human, probe carnitine (0.02 uM), read-out: Activity
T3 sequence (O70594 whole entry): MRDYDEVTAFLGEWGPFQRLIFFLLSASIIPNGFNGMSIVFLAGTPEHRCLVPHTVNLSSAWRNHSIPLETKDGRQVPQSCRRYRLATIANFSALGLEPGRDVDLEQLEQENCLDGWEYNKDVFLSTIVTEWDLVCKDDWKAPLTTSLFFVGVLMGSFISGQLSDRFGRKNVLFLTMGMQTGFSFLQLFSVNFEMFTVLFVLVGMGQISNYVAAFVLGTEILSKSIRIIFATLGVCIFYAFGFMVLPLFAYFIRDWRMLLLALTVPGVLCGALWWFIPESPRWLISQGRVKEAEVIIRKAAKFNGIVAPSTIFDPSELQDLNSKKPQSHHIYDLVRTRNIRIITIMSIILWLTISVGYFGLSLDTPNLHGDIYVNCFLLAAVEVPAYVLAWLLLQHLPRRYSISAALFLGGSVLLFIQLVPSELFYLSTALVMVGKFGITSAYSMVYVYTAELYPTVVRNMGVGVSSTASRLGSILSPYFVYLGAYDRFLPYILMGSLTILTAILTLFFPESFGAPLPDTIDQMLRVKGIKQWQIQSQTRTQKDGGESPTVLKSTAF
In short: (§4)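 HeLa cells expressed human or rat OCTN2 cDNA by vaccinia virus/T7 system. [3H]carnitine (20 nM) uptake for 30 min at room temperature in Na+-containing Hepes/Tris buffer, pH 7.5, with β-lactam at 2.5 mM. Lysate radioactivity counted. Endogenous activity from vector-only cells subtracted. Four measurements from two transfections.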

[4] = molecular target: T4, OCTN2 (organic cation/carnitine transporter 2) (Homo sapiens, UniProt O76082); assay: as §3; design: scale not given: the % may be the effect or the level left; settings: probe carnitine (0.02 uM), read-out: Activity; in short: as §4
T4 sequence (O76082 whole entry): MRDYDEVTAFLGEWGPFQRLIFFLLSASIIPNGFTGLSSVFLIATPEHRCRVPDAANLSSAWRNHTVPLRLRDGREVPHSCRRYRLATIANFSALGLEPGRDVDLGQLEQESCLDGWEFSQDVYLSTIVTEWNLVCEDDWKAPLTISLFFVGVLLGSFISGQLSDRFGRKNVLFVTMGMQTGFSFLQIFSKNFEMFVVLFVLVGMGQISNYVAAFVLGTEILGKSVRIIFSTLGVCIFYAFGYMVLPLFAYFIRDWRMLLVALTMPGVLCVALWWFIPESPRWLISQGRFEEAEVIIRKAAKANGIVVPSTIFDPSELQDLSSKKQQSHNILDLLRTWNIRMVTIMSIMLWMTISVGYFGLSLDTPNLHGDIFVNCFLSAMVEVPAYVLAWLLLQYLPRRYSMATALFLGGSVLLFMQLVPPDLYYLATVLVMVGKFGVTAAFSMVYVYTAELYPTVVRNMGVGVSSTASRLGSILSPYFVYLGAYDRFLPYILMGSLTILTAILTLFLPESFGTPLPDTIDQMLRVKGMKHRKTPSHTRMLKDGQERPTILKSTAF

[5] = molecular target: T1, Solute carrier family 15 member 1 (Homo sapiens); assay: TP_TRANSPORTER: inhibition of Gly-Sar uptake (Gly-Sar: 50 uM, CER: 2500uM) in PEPT1-expressing HeLa cells; in short: as §1
[6] = molecular target: T5, Organic cation/carnitine transporter 2 (Homo sapiens, UniProt O76082); assay: TP_TRANSPORTER: uptake in OCTN2-expressing HeLa cells
T5 sequence (O76082 whole entry): T4 sequence (O76082 whole entry)
In short: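 hOCTN2 or vector-transfected HeLa cells incubated with 1 mM cephaloridine for 1 h at 37 °C in NaCl or N-methyl-D-glucamine chloride (Na+-free) medium. Cells lysed in water and lysate centrifuged. Supernatant cephaloridine quantified by C18 HPLC with UV at 254 nm against a standard curve, expressed per 10^6 cells.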

[7] = molecular target: T5, Organic cation/carnitine transporter 2; assay: TP_TRANSPORTER: inhibition of Carnitine uptake (Carnitine: 0.02 uM, Cephalexin: 2500 uM) in OCTN2-expressing HeLa cells
[8] = molecular target: T5, Organic cation/carnitine transporter 2; assay: TP_TRANSPORTER: inhibition of Carnitine uptake (Carnitine: 0.02 uM, Cefdinir: 2500 uM) in OCTN2-expressing HeLa cells
[9] = molecular target: T3, OCTN2 (organic cation/carnitine transporter 2); assay: TP_TRANSPORTER: inhibition of Carnitine uptake (Carnitine: 0.02 uM, Cefepime: 2500 uM) in OCTN2-expressing HeLa cells; design: scale not given: the % may be the effect or the level left; settings: human, probe carnitine (0.02 uM), read-out: Activity; in short: as §4
[10] = molecular target: T1, Solute carrier family 15 member 1 (Homo sapiens); assay: TP_TRANSPORTER: inhibition of Gly-Sar uptake (Gly-Sar: 50 uM, Cefepime: 2500uM) in PEPT1-expressing HeLa cells; in short: as §1
[11] = molecular target: T2, Solute carrier family 15 member 2 (Rattus norvegicus); assay: TP_TRANSPORTER: inhibition of Gly-Sar uptake (Gly-Sar: 25 uM, Cefepime: 2500uM) in PEPT2-expressing HeLa cells; in short: as §2
[12] = molecular target: T5, Organic cation/carnitine transporter 2; assay: TP_TRANSPORTER: inhibition of Carnitine uptake (Carnitine: 0.02 uM) in OCTN2-expressing HeLa cells
[13] = molecular target: T5, Organic cation/carnitine transporter 2; assay: TP_TRANSPORTER: inhibition of Carnitine uptake (Carnitine: 0.02 uM, Ampicillin: 2500 uM) in OCTN2-expressing HeLa cells

CC[N+](C)(C/C=C/C1=C(C(=O)[O-])N2C(=O)[C@@H](NC(=O)/C(=N\OCF)c3nsc(N)n3)[C@H]2SC1)CC(N)=O (stereo partly drawn) [CEFLUPRENAM]
Activity [1]: is not an inhibitor [-]
Activity [2]: is not an inhibitor [-]
activity at 2500 µM [3]: 76%
activity at 2500 µM [4]: 74%

O=C(Cc1cccs1)N[C@@H]1C(=O)N2C(C(=O)[O-])=C(C[n+]3ccccc3)CS[C@H]12 [CEPHALORIDINE]
Activity [5]: is not an inhibitor [-]
Activity [6]: substrate [+]

CC1=C(C(=O)O)N2C(=O)[C@@H](NC(=O)[C@H](N)c3ccccc3)[C@H]2SC1 [CEPHALEXIN ANHYDROUS]
Activity [7]: is not an inhibitor [-]

C=CC1=C(C(=O)O)N2C(=O)[C@@H](NC(=O)/C(=N\O)c3csc(N)n3)[C@H]2SC1 [CEFDINIR]
Activity [8]: is not an inhibitor [-]

CO/N=C(\C(=O)N[C@@H]1C(=O)N2C(C(=O)[O-])=C(C[N+]3(C)CCCC3)CS[C@H]12)c1csc(N)n1 [CEFEPIME]
activity at 2500 µM [9]: 28%
Activity [10]: is not an inhibitor [-]
Activity [11]: is not an inhibitor [-]
IC50 [12]: 1700 µM

CC1(C)S[C@@H]2[C@H](NC(=O)[C@H](N)c3ccccc3)C(=O)N2[C@H]1C(=O)O [AMPICILLIN]
Activity [13]: is not an inhibitor [-]
